Measured values taken from PubChem BioAssay.
Results filed as inconclusive are left out. The source made the active and inactive calls.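 The calls were made as follows, unless noted: active = RAM network inhibition above 8.4% in each of two replicates, 3 SD over the compound average; inconclusive = above 8.4% inhibition in only one replicate; inactive = 8.4% inhibition or less in each replicate.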

Experiments:
[1] = S. cerevisiae growth inhibition in permissive medium (OD615), pilot counter-assay for S. cerevisiae lifespan shortening project, permissive growth control (AID 705;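 active = growth inhibition above 25% in both replicates, a cutoff set 3 SD above the mean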); details: OD615, 24 h, at 10 µM, stronger effect = higher value
Summary of the method: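 System: Engineered DeaD yeast | Buffer or medium: SC raffinose/galactose permissive medium | Doses: 10 µM single dose, 0.25% DMSO | Times: 24 h exposure, 30 °C | Measured by: OD615 turbidity read | Read-out: Yeast growth inhibition indicated by reduced 24 h OD615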

[2] = S. cerevisiae growth inhibition in restrictive medium, OD615, pilot screen, restrictive growth control, yeast lifespan reduction project (AID 706;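 active = growth inhibition above a set limit, 3 SD over mean compound inhibition, in both replicates, cut at about 43% in these data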;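 also: modified DeaD lifespan yeast strain shifted to restrictive glucose medium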); details: OD615, 48 h, at 10 µM, stronger effect = higher value
Summary of the method: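 Assay system: engineered S. cerevisiae DeaD strain; Buffer or medium: CSMM-D glucose medium; Dosing: 10 µM compound, 0.25% DMSO; Times: cell pre-growth 4 h, compound exposure 48 h, 30 °C; Detection: absorbance (optical density) measured at 615 nm.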

[3] = doxorubicin toxicity protection in MRP-1 cells – H69AR cells, CellTiter-Glo, duplicate, MRP-1 activator project, pilot screen (AID 807;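 active = viability increase at or above a cutoff of the median across tested compounds plus 3 SD, cut at about 8.5% in these data, passing the limit was not always enough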;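 also: compound pretreatment 18-22 h then 72 h combined with doxorubicin; 0% = doxorubicin alone and 100% = vehicle without doxorubicin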); details: H69AR viability with doxorubicin, CellTiter-Glo luminescence; at 10 µM; stronger effect = higher value
[4] = viability of HCT116 without oncogenic beta-catenin – human colon tumor cells, pilot screen (AID 823;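 active = cell viability at or below a set limit in both duplicate runs, the limit being the all-compound median minus 4 SD, cut at about 23% in these data, passing the limit was not always enough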;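 also: 0% = wells killed by 20 µM Hyamine and 100% = untreated DMSO cell wells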); details: HCT116 beta-catenin knockout viability, CellTiter-Glo, 60 h; at 10 µM; stronger effect = lower value
[5] = viability of PTEN-null HCT116 cells – cell-based, HCT116 clonal line, CellTiter-Glo, pilot screen (AID 824;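 active = viability at or below 27.92% in each of two runs, the all-compound median minus 4 SD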;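 also: 0% = 20 µM Hyamine control and 100% = vehicle cell control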); details: HCT116 PTEN-deleted viability, 60 h, at 10 µM, stronger effect = lower value
[6] = RAM pathway blockade in budding yeast – dse1pr::URA3 reporter, 5-FOA selection, pilot screen (AID 869;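 active = inhibition over a set limit, the all-compound mean plus 3 SD, in both replicate runs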;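 also: 0% = DMSO wells with no growth and 100% = 10 µM 1-NA-PP1 with full growth; RAM network block rescues cells from 5-FOA so hits raise OD615 growth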); details: S. cerevisiae dse1pr::URA3 5-FOA growth, OD615, 2 d; at 10 µM; stronger effect = higher value; strain carries analog-sensitive mutant Cbk1 kinase
[7] = RAM signaling pathway blockade in yeast – S. cerevisiae, Pdr1DBD-CYC8 efflux-inhibited sensitized strain, primary screen (AID 1298);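 also: 0% = DMSO untreated cells without growth and 100% = 10 µM 1-NA-PP1 full growth; higher means more yeast growth rescued from 5-FOA killing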; details: S. cerevisiae cbk1-as DSE1-URA3 strain, 5-FOA growth OD615, 2 d; at 50 µM; stronger effect = higher value

O=C(O)CCC(=O)N1CCc2cc(S(=O)(=O)N3CCC(Cc4ccccc4)CC3)ccc21
inactive: growth inhibition [1] -6.24% | growth inhibition [2] 0.935% | viability increase [3] -2.63% | viability [4] 97.8% | viability [5] 82.2% | inhibition [6] 1.47% | RAM network inhibition [7] 3.85%

Cn1c(=O)oc2cc(S(=O)(=O)N3CCCC(C(=O)N4CC=C(c5ccccc5)CC4)C3)ccc21 (stereo not drawn)
inactive: growth inhibition [1] -10.7% | growth inhibition [2] 8.07% | viability increase [3] -1.04% | viability [4] 80.9% | viability [5] 82.1% | inhibition [6] 1.17% | RAM network inhibition [7] 4.97%

COc1ccccc1NC(=O)C1C2C=CC3(CN(Cc4cccnc4)C(=O)C13)O2 (stereo not drawn)
inactive: growth inhibition [1] 6% | growth inhibition [2] 4.22% | viability increase [3] 0.16% | viability [4] 98.2% | viability [5] 103% | inhibition [6] -0.25% | RAM network inhibition [7] -0.51%

COc1cc(CNC(=O)OCC(C)C)cc(OC)c1OC
inactive: growth inhibition [1] -11.4% | growth inhibition [2] -20.8% | viability increase [3] -0.03% | viability [4] 99.7% | viability [5] 99% | inhibition [6] 0.19% | RAM network inhibition [7] -0.93%

COC(=O)C1CCN(C(c2cccs2)c2sc3nc(C)nn3c2O)CC1 (stereo not drawn)
inactive: growth inhibition [1] -3.2% | growth inhibition [2] 1.52% | viability increase [3] -1.54% | viability [4] 102% | viability [5] 96.4% | inhibition [6] 1.68% | RAM network inhibition [7] 1.07%

Cn1cnnc1SCCC(=O)Nc1ccccc1
inactive: growth inhibition [1] 6.46% | growth inhibition [2] 0.795% | viability increase [3] -1.01% | viability [4] 101% | viability [5] 99.5% | inhibition [6] 1.14% | RAM network inhibition [7] 2.5%

COc1ccc(OC)c(NC(=O)Nc2nnc(N3CCC(C)CC3)s2)c1
inactive: growth inhibition [1] -10.7% | growth inhibition [2] -9.16% | viability increase [3] 0.87% | viability [4] 93.1% | viability [5] 92.7% | inhibition [6] 1.01% | RAM network inhibition [7] 2.27%

CCC(CC)C(=O)Nc1ccccc1NC(C)=O
inactive: growth inhibition [1] -3.13% | growth inhibition [2] 0.295% | viability increase [3] 0.4% | viability [4] 99.8% | viability [5] 98% | inhibition [6] 0.36% | RAM network inhibition [7] 4.35%

c1ccc(COc2ccc(Nc3ncnc4nc[nH]c34)cc2)cc1
inactive: growth inhibition [1] -2.53% | growth inhibition [2] 7.49% | viability increase [3] -0.86% | viability [4] 85.7% | viability [5] 83% | inhibition [6] 0.435% | RAM network inhibition [7] 4.8%

COc1ccccc1N(CC(=O)Nc1c(C)cccc1C)S(C)(=O)=O
inactive: growth inhibition [1] -11.2% | growth inhibition [2] -8.78% | viability increase [3] -1.48% | viability [4] 101% | viability [5] 98.2% | inhibition [6] 0.715% | RAM network inhibition [7] 3.12%

COCCCNC(=O)Cn1nnc(-c2ccc(NC(=O)c3ccc(F)cc3)cc2)n1
inactive: growth inhibition [1] -9.11% | growth inhibition [2] -28.5% | viability increase [3] 0.73% | viability [4] 99.7% | viability [5] 96.8% | inhibition [6] 0.705% | RAM network inhibition [7] 4.54%

O=C(NCCc1csc(-c2cccnc2)n1)c1ccco1
inactive: growth inhibition [1] 4.59% | growth inhibition [2] 4.47% | viability increase [3] -4.68% | viability [4] 105% | viability [5] 98.6% | inhibition [6] 0.97% | RAM network inhibition [7] 2.36%

N#CC1=C2SCN(Cc3ccccc3)CN2C(=O)CC1c1ccccc1F (stereo not drawn)
inactive: growth inhibition [1] -3.35% | growth inhibition [2] 15.7% | viability increase [3] -4.34% | viability [4] 90.4% | viability [5] 88.4% | inhibition [6] 1.01% | RAM network inhibition [7] 2.49%

COc1ccc(-c2noc(CN3CCN(c4ccccc4)CC3)n2)cc1
inactive: growth inhibition [1] -12.7% | growth inhibition [2] -10.2% | viability increase [3] -1.14% | viability [4] 93.6% | viability [5] 88.4% | inhibition [6] 1% | RAM network inhibition [7] 5.43%

Cc1ccc(-c2nc(CS(=O)(=O)CC(=O)N3CC(C)CC(C)C3)c(C)o2)cc1 (stereo not drawn)
inactive: growth inhibition [1] 0.15% | growth inhibition [2] 4.4% | viability increase [3] -2.57% | viability [4] 58% | viability [5] 72.8% | inhibition [6] 1.93% | RAM network inhibition [7] 3.8%

CC1(C)CC(=O)C2=C(C1)Nc1ccccc1NC2c1ccccn1 (stereo not drawn)
inactive: growth inhibition [1] 11.4% | growth inhibition [2] 3.1% | viability increase [3] -3.1% | viability [4] 100% | viability [5] 95.4% | inhibition [6] 0.245% | RAM network inhibition [7] 3.12%

O=C(NC1CC1)c1ccc(CS(=O)(=O)c2c(Cl)cccc2Cl)o1
inactive: growth inhibition [1] 3.79% | growth inhibition [2] -6.65% | viability increase [3] -2.96% | viability [4] 105% | viability [5] 97.4% | inhibition [6] 0.475% | RAM network inhibition [7] 4.31%

CN1CCCN(Cc2ccccc2C(F)(F)F)CC1
inactive: growth inhibition [1] 1.78% | growth inhibition [2] 1.52% | viability increase [3] -1.78% | viability [4] 97.6% | viability [5] 98.1% | inhibition [6] 1.25% | RAM network inhibition [7] 1.53%

Oc1c(C(c2cccs2)N2CCN(c3ccccc3)CC2)sc2ncnn12 (stereo not drawn)
active: viability increase [3] 12.3%
inactive: growth inhibition [1] -13.2% | growth inhibition [2] -5.4% | viability [4] 90.9% | viability [5] 89.5% | inhibition [6] 1.53% | RAM network inhibition [7] 1.45%

Cc1ccc2c(c1)NC(=O)C(CC(=O)NCCCN1CCCCC1C)O2 (stereo not drawn)
inactive: growth inhibition [1] 6.71% | growth inhibition [2] 8.33% | viability increase [3] -1.72% | viability [4] 101% | viability [5] 101% | inhibition [6] -0.48% | RAM network inhibition [7] 1.25%

O=C(Nc1ccccc1Cl)c1ccc2c(c1)N(Cc1ccc(F)cc1)C(=O)CS2=O (stereo not drawn)
inactive: growth inhibition [1] -5.36% | growth inhibition [2] -7.24% | viability increase [3] 1.1% | viability [4] 83.3% | viability [5] 72.5% | inhibition [6] 3.9% | RAM network inhibition [7] 3.95%

O=C1CCC(=O)N1c1ccc(CSc2nc3ccccc3[nH]2)cc1
inactive: growth inhibition [1] -4.96% | growth inhibition [2] -2.19% | viability increase [3] 0.79% | viability [4] 104% | viability [5] 92.9% | inhibition [6] 1.06% | RAM network inhibition [7] 2.24%

CCOc1ccc(-n2c(SCc3ccc(C(=O)OC)o3)nc3c(c2=O)SCC3)cc1
inactive: growth inhibition [1] -21.2% | growth inhibition [2] -16.2% | viability increase [3] -2.41% | viability [4] 81.3% | viability [5] 72.7% | inhibition [6] 2.39% | RAM network inhibition [7] 6.94%

COc1cccc(OCCCCSc2ncccn2)c1
inactive: growth inhibition [1] 0.33% | growth inhibition [2] 4.57% | viability increase [3] -2.94% | viability [4] 93.2% | viability [5] 90.2% | inhibition [6] -0.22% | RAM network inhibition [7] 4.14%
